The values below come from ChEMBL document CHEMBL5154731, “Synthetic methodology-enabled discovery of a tunable indole template for COX-1 inhibition and anti-cancer activity” (Bioorg Med Chem, 2022).

Data set [1] has as its system LNCaP. The experiment in a line: Cytotoxicity against human LNCaP cells over expressing androgen receptor F876L mutant assessed as reduction in cell viability measured after 72 hrs by MTS assay. In kind it is functional, cell-based. In outline: (§1)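 Cells seeded at 2000 to 4500/well on day 1. Next day, treated 72 h with drug at 2.5 to 500 μM from a 1% DMSO solution in medium (DMSO control), each in triplicate. All with 10% FBS. MTS reagent added for 2.5–3 h at 37 °C, absorbance at 490 nm; eight points averaged per concentration.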
(Tetrazolium dyes change colour on reduction, which living cells bring about.)

For data set [2], the system named is HeLa. Put plainly: Cytotoxicity against human HeLa cells assessed as reduction in cell viability measured after 72 hrs by MTS assay. The format is functional, cell-based. In outline:
as §1

Data set [3] has as its target T1, Prostaglandin G/H synthase 1 (Ovis aries) (UniProt P05979).
T1 sequence (whole entry): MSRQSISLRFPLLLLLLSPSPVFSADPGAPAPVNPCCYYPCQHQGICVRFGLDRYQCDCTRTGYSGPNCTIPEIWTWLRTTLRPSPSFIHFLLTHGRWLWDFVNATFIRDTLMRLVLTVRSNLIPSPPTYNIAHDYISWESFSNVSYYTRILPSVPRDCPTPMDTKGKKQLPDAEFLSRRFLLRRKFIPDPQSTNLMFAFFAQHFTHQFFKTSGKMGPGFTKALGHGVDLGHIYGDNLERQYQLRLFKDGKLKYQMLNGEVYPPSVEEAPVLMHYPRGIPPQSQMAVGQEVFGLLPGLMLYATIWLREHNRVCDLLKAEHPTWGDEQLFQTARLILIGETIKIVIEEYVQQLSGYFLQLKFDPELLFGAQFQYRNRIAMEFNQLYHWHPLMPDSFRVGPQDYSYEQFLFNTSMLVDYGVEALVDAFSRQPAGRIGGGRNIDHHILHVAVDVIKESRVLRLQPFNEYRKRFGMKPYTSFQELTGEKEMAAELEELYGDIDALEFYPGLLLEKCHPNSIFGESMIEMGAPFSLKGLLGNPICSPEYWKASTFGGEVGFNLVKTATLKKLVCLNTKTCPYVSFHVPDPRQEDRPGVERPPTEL
Put plainly: Inhibition of full-length ovine COX-1 at 50 uM using arachidonic acid as substrate preincubated for 5 mins followed by substrate addition and measured after 2 mins by colorimetry relative to control. To be noted: time 7.0 min.

The test system of data set [4] is A549. Put plainly: Cytotoxicity against human A549 cells assessed as reduction in cell viability measured after 72 hrs by MTS assay. In kind it is functional, cell-based. To be noted: A549, 72 h. In outline:
as §1

Data set [5] has as its target T2, Prostaglandin G/H synthase 1 (Ovis aries, UniProt P05979).
T2 sequence (P05979 whole entry): T1 sequence (whole entry)
Put plainly: Inhibition of full-length ovine COX-1 using arachidonic acid as substrate preincubated for 5 mins followed by substrate addition and measured after 2 mins by colorimetry.

In data set [6] the test system is DU-145. Put plainly: Cytotoxicity against human DU-145 cells assessed as reduction in cell viability measured after 72 hrs by MTS assay. In kind it is functional, cell-based. To be noted: DU-145, 72 h. In outline: as §1
Data set [7] concerns HepG2. The experiment in a line: Cytotoxicity against human HepG2 cells assessed as reduction in cell viability measured after 72 hrs by MTS assay. The format is functional, cell-based. To be noted: HepG2, 72 h. In outline: as §1
Data set [8] addresses T1, Prostaglandin G/H synthase 1 (Ovis aries). The experiment in a line: Inhibition of full-length ovine COX-1 at 5 uM using arachidonic acid as substrate preincubated for 5 mins followed by substrate addition and measured after 2 mins by colorimetry relative to control. To be noted: time 7.0 min.
Data set [9] deals with MCF7. The experiment in a line: Cytotoxicity against human MCF7 cells assessed as reduction in cell viability measured after 72 hrs by MTS assay. To be noted: MCF7, 72 h. In kind it is functional, cell-based. In outline: as §1
For data set [10], the system named is MDA-MB-231. Put plainly: Cytotoxicity against human MDA-MB-231 cells assessed as reduction in cell viability measured after 72 hrs by MTS assay. To be noted: MDA-MB-231, 72 h. The format is functional, cell-based. In outline:
as §1

Data set [11] is described as follows: Cytotoxicity against African green monkey Vero cells assessed as reduction in cell viability measured after 72 hrs by MTS assay. To be noted: African green monkey (Chlorocebus sabaeus). In kind it is toxicity, cell-based. In outline:
as §1

The subject of data set [12] is Vero. Put plainly: Cytotoxicity against African green monkey Vero cells assessed as reduction in cell viability at 2.5 to 500 uM measured after 72 hrs by MTS assay. In kind it is toxicity, cell-based. To be noted: chlorocebus sabaeus, dose 2.5-500 µM. In outline: as §1
In data set [13] the test system is HepG2. Put plainly: Induction of apoptosis in human HepG2 cells assessed as up regulation of Bax expression at 75 uM measured after 20 hrs by Western blot analysis. In kind it is functional, cell-based. In outline: (§2)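 Hep-G2 (1 × 10^6/well) plated 48 h before treatment, then exposed 20 h to 0.1% DMSO solutions of compound (DMSO control). Cells washed in PBS and lysed in RIPA; 20–40 μg protein run on 4–20% gel at 150 V for 65 min, transferred to PVDF, blocked in 5% BSA. Probed overnight for cleaved and pro-caspase, Bcl-xL, Bcl-2, Bax and actin, then IRDye secondaries 1 h, with fluorescence quantification.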
A general note: Immunoblotting shows a protein as a band on a membrane.

Data set [14] relates to HepG2. Put plainly: Down regulation of AR expression in human HepG2 cells at 75 uM measured after 20 hrs by Western blot analysis. In kind it is functional, cell-based.
Data set [15] deals with HepG2. The experiment in a line: Induction of apoptosis in human HepG2 cells assessed as increase in cleaved caspase-3 level at 75 uM measured after 20 hrs by Western blot analysis. In kind it is functional, cell-based. In outline:
as §2

The test system of data set [16] is HepG2. Put plainly: Induction of apoptosis in human HepG2 cells assessed as decrease in Bcl-2 expression at 75 uM measured after 20 hrs by Western blot analysis. In kind it is functional, cell-based. In outline: as §2
Data set [17] deals with HepG2. Put plainly: Induction of apoptosis in human HepG2 cells assessed as down regulation of Bcl-xl expression at 75 uM measured after 20 hrs by Western blot analysis. In kind it is functional, cell-based. In outline:
as §2

Data set [18] relates to HepG2. Put plainly: Induction of apoptosis in human HepG2 cells assessed as increase in ratio of Bax/Bcl-2 expression at 75 uM measured after 20 hrs by Western blot analysis. The format is functional, cell-based. In outline:
as §2

The test system of data set [19] is HepG2. Put plainly: Cell cycle arrest in human HepG2 cells assessed as increase in cell accumulation at G1/G0 phase at 100 uM measured after 24 to 48 hrs by propidium iodide staining based FACS analysis. The format is functional. To be noted: time 24-48 hrs. In outline:
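Hep-G2 grown to 70% confluence in 10-cm dishes, treated in 0.1% DMSO medium for 24 or 48 h (0.1% DMSO control). Floating and trypsinized cells pooled, washed in PBS, fixed overnight at –20 °C in 70% ethanol, then 200 μg/mL RNase A for 30 min and 100 μg/mL propidium iodide for 30 min at room temperature. DNA content read by flow cytometry; two independent experiments in duplicate.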
For orientation: Flow cytometry measures light scatter and fluorescence of single cells or particles in a stream.

As a reminder, the IC50 is the concentration needed to halve the response being measured. A word on the inhibition: it is the percentage by which the read-out fell short of the control.

Active and inactive are the calls of the source. The rule behind the calls is not given here. Bounds are passed on as bounds.

Consider `COc1ccc2c(CO)cn(C)c2c1C(=O)NCC(F)(F)F`, for which the IC50 in data set [1] was 99 µM; in data set [2], 110 µM; in data set [4], 164 µM; in [5] it was 85.8 µM; in data set [6], 144 µM; in [7] it was 58.2 µM. The IC50 in data set [9] amounted to 273 µM; in [10], 253 µM. The inhibition in [3] and in data set [8] was under 20% in each case. Moreover, the IC50 at 72 h in [11] stood at 229 µM.
For the molecule `COc1ccc2c(Cc3cn(C)c4c(C(=O)NCC(F)(F)F)c(OC)ccc34)cn(C)c2c1C(=O)NCC(F)(F)F`, in [12], the Activity result is on record as “Non-Toxic”. For the same molecule, the inhibition in data set [3] and in data set [8] was under 20% throughout.
Regarding `Cc1ccc(-c2cc(C(F)(F)F)nn2-c2ccc(S(N)(=O)=O)cc2)cc1` [CELECOXIB], the result in data set [13], in [14], in [15], in [16], in [17] and in [18] was Active. Moreover, the outcome in [19] was Active. The IC50 in data set [1] was 16.4 µM; in [2], 58.2 µM; in data set [4] it was 57.9 µM; in data set [6] it was 59.3 µM; in [7] it was 58.2 µM; in data set [9], 64.2 µM. Further, in [10], the IC50 was determined as 69.6 µM. Further, the IC50 at 72 h in data set [11] is 60.6 µM.
On to `COc1ccc2c(C(=O)O)cn(C)c2c1C(=O)OCC(F)(F)F`, for which the Activity entry in data set [12] was “Non-Toxic”.
As to `COc1ccc2c(Cc3cn(C)c4c(C(=O)OCC(F)(F)F)c(OC)ccc34)cn(C)c2c1C(=O)OCC(F)(F)F`, the Activity result in data set [12] was “Non-Toxic”. For the same molecule, the values for the inhibition in data set [3] and in data set [8] were 22.9% and under 20%, respectively.
